Measured values from ChEMBL document CHEMBL4052832, “Selective Inhibitors of Human Neuraminidase 3” (J Med Chem, 2018).
In brackets after ≈: the same amount, converted by molar mass. One block for each compound: values may come before it. Activity calls are given as the source filed them. No cut-off for these calls is given here.

Tests used:
[1] = Octanol-water partition coefficient, log D of compound at pH 7.4 at 10 uM after 2 hrs by LC-MS based shake flask analysis; type: physicochemical
Summary of the method: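 Shake-flask log D at pH 7.4. Octanol and 0.1 M Tris-HCl pH 7.4, mutually saturated. Compound at 10 μM in buffer with 0.1% DMSO, at two octanol:buffer ratios, each in triplicate.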

Sialidase-1 [2] = molecular target: T1, Sialidase-1 (Homo sapiens, UniProt Q99519); assay: Inhibition of human CathA-IRES-6His-tagged NEU1 expressed in HEK293T cells using 4MU-NANA as substrate preincubated for 15 mins followed by substrate addition measured every minute for 30 mins by fluorescence based assay; type: cell-based; settings: hek-293t
Summary of the method: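 Ki determination. Enzyme preincubated with serially diluted inhibitor 15 min at 0 °C, then serial 4MU-NANA concentrations added.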

[3] = Kinetic solubility of compound in 0.9% NaCl at 10 mM incubated in supersonic bath for 30 mins measured after 24 hrs by LC-MS analysis; type: physicochemical; settings: read-out: Kinetic_solubility
Summary of the method: (§1)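 Kinetic solubility. 10 mM DMSO stock diluted 1:100 into 0.1 M Tris-HCl pH 7.4, Prisma HT buffer, or 0.9% NaCl in water (final 1% DMSO). Sonicated 30 min at 25 °C, equilibrated 24 h at 25 °C, filtered (0.2 μm), diluted in MeOH and analysed by LC-MS. Single measurements.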

[4] = Kinetic solubility of compound in Prisma HT 6.5 buffer at pH 7.4 at 10 mM incubated in supersonic bath for 30 mins measured after 24 hrs by LC-MS analysis; type: physicochemical; settings: pH 6.5, in the assay text read “at pH 6.5” for “at pH 7.4”, read-out: Kinetic_solubility; summary of the method: as §1
[5] = Efflux ratio of apparent permeability from basolateral to apical side over apical to basolateral side of human Caco2 cells at 62.5 uM after 30 mins by LC-MS analysis; type: ADME, cell-based; settings: Caco-2
Summary of the method: (§2)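 Caco-2 monolayer permeation run in triplicate in the apical-to-basolateral and basolateral-to-apical directions. Compound at 62.5 μM in the donor chamber with 0.6% DMSO. Samples taken at 30 min for LC-MS. Papp = (dQ/dt)/(A × c0). Efflux ratio is Papp b→a over Papp a→b.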

[6] = Half life in human liver microsomes at 20 uM by LC-MS analysis; type: ADME, microsome
[7] = Kinetic solubility of compound in Tris-HCl buffer at pH 7.4 at 10 mM incubated in supersonic bath for 30 mins measured after 24 hrs by LC-MS analysis; type: physicochemical; settings: Tris-HCl buffer, pH 7.4; read-out: Kinetic_solubility; summary of the method: as §1
[8] = Apparent permeability from apical side to basolateral side in human Caco2 cells at 62.5 uM after 30 mins by LC-MS analysis; type: ADME, cell-based; settings: Caco-2; summary of the method: as §2
[9] = Apparent permeability from basolateral side to apical side in human Caco2 cells at 62.5 uM after 30 mins by LC-MS analysis; type: ADME, cell-based; settings: Caco-2; summary of the method: as §2
Sialidase-3 [10] = molecular target: T2, Sialidase-3 (Homo sapiens, UniProt Q9UQ49); assay: Inhibition of human N-terminal MBP-fused NEU3 expressed in Escherichia coli using GM3 as substrate preincubated for 15 mins followed by substrate addition measured after 30 mins by fluorescence based assay
T2 sequence (Q9UQ49 whole entry): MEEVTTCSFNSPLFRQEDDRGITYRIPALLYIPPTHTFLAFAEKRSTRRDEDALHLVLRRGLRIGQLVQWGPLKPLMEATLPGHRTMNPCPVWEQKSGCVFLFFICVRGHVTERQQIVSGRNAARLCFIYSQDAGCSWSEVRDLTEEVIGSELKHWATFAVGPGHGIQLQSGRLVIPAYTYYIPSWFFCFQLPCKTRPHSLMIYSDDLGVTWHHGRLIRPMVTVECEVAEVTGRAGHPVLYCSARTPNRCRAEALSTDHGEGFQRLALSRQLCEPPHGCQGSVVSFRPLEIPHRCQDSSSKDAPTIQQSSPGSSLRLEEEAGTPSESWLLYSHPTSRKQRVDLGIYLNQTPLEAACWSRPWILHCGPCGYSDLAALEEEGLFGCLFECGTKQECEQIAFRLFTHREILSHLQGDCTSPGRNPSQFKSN
Summary of the method: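 GM3 hydrolysis in 0.1 M sodium acetate pH 4.5. Serially diluted inhibitors preincubated with enzyme 15 min at 0 °C, then GM3 added to 500 μM for 30 min at 37 °C. Quenched with fresh 0.2 M sodium borate pH 10.2, then malononitrile added to form a fluorescent adduct with freed sialic acid; ex 357/em 434 nm.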

Sialidase-1 [11] = molecular target: T1, Sialidase-1; assay: Inhibition of human CathA-IRES-6His-tagged NEU1 expressed in HEK293T cells using 4MU-NANA as substrate preincubated for 15 mins followed by substrate addition measured after 30 mins by fluorescence based assay; type: cell-based, HEK-293T
Sialidase-3 [12] = molecular target: T2, Sialidase-3; assay: Inhibition of human N-terminal MBP-fused NEU3 expressed in Escherichia coli using 4MU-NANA as substrate preincubated for 15 mins followed by substrate addition measured after 30 mins by fluorescence based assay
[13] = molecular target: Sialidase-1 (Mus musculus) (UniProt O35657); assay: Inhibition of NEU1 in C57BL6 mouse brain homogenate assessed as residual activity at 10 uM using 4MU-NANA as substrate after 30 mins relative to control
Summary of the method: (§3)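 Brains from 12-week-old WT, neu1−/−, neu3−/− or neu3−/−neu4−/− mice, snap-frozen and homogenized in water; protein by Bradford. Acidic neuraminidase assayed at pH 4.6 using homogenate equal to 300 μg protein, inhibitor 0–150 μM and 200 μM 4MU-NANA, 37 °C for 30 min. Stopped with 0.4 M glycine pH 10.5. Activity relative to no-inhibitor, mean ± SD of 6–12 experiments.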

[14] = molecular target: Sialidase-1 (Mus musculus) (UniProt O35657); assay: Inhibition of NEU1 in NEU3/NEU4 double knockout C57BL6 mouse brain homogenate up to 150 uM using 4MU-NANA as substrate after 30 mins; summary of the method: as §3
[15] = molecular target: Sialidase NEU3/NEU4 (Mus musculus) (UniProt Q9JMH7+Q8BZL1); assay: Inhibition of NEU3/NEU4 in NEU1 knockout C57BL6 mouse brain homogenate assessed as residual activity using 4MU-NANA as substrate after 30 mins relative to control; summary of the method: as §3
Sialidase-3 [16] = molecular target: T2, Sialidase-3; assay: Inhibition of human N-terminal MBP-fused NEU3 expressed in Escherichia coli using 4MU-NANA as substrate preincubated for 15 mins followed by substrate addition measured every minute for 30 mins by fluorescence based assay
Sialidase-4 = molecular target: T3, Sialidase-4 (Homo sapiens, UniProt Q8WWR8); assay: Inhibition of human N-terminal MBP-fused NEU4 expressed in Escherichia coli using 4MU-NANA as substrate preincubated for 15 mins followed by substrate addition measured after 30 mins by fluorescence based assay
T3 sequence (Q8WWR8 whole entry): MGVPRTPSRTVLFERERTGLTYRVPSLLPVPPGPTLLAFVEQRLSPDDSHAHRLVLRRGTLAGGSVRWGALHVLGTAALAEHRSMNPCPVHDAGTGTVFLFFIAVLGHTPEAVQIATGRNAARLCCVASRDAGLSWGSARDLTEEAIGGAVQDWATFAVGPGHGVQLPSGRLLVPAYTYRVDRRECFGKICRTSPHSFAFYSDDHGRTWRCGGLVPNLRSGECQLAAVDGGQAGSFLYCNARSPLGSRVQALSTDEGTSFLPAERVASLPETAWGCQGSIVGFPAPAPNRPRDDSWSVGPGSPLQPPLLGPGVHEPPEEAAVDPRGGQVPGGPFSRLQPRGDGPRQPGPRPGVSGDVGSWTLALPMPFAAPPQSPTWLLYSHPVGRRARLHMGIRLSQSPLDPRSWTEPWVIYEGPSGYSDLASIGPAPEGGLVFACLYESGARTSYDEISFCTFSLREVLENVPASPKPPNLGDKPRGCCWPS

Sialidase NEU3/NEU4 (Mus musculus), sequence (Q8BZL1 whole entry, looked up, the tested form may be a part): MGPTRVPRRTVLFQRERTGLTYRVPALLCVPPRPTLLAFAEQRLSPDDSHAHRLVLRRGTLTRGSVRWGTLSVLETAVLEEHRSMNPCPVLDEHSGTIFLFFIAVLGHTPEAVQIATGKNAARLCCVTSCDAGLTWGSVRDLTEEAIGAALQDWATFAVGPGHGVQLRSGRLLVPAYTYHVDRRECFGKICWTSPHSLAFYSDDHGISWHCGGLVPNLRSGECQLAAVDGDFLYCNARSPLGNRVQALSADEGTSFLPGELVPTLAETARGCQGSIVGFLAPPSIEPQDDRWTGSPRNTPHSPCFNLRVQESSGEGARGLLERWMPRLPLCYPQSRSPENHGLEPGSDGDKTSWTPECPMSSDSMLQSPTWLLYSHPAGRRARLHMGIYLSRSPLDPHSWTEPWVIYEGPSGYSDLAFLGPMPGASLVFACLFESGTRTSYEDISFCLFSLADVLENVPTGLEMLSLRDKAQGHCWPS
Sialidase NEU3/NEU4 (Mus musculus), sequence (Q9JMH7 whole entry, looked up, the tested form may be a part): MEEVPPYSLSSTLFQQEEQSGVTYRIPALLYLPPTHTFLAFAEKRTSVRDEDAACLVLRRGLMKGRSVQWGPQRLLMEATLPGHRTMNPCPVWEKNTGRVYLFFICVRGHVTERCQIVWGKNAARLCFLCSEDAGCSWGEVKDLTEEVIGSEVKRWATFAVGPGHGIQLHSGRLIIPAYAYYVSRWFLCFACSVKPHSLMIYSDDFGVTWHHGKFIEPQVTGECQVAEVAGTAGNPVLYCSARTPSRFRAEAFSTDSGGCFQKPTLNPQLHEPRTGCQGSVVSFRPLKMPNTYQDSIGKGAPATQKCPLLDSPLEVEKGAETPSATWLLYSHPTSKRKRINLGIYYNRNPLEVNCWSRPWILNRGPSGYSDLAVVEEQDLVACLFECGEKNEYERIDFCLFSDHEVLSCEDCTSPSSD

solubility kinetic at 24 h, 10000 µM [3]: 5 µg/mL (≈ 9.08 µM)
solubility kinetic at 24 h, 10000 µM [4]: 3.2 µg/mL (≈ 5.81 µM)
efflux ratio at 0.5 h, 62.5 µM [5]: 6.7
half-life at 20 µM [6]: > 1.5 h
solubility kinetic at 24 h, 10000 µM [7]: 3.9 µg/mL (≈ 7.08 µM)
logD at 2 h, 10 µM [1]: 3.8
Papp A→B at 0.5 h, 62.5 µM [8]: 0.32 ×10⁻⁶ cm/s
Papp B→A at 0.5 h, 62.5 µM [9]: 2.2 ×10⁻⁶ cm/s
Compound: CCCCOC(=O)C1=C[C@H](O)[C@@H](NC(C)=O)[C@H]([C@H](O)[C@H](O)Cn2cc(-c3ccc(-c4ccccc4)cc3)nn2)O1

IC50 (Sialidase-3 [10]): 3.8 µM
IC50 (Sialidase-1 [11]): > 500 µM
IC50 (Sialidase-3 [12]): 0.58 µM
Activity [13]: 85%
inhibition [14]: inactive
Activity [15]: 60%
logD at 2 h, 10 µM [1]: 1.2
Ki (Sialidase-1 [2]): Not Active
Ki (Sialidase-3 [16]): 0.32 µM
Compound: CC(=O)N[C@H]1[C@H]([C@H](O)[C@H](O)Cn2cc(-c3ccc(-c4ccccc4)cc3)nn2)OC(C(=O)O)=C[C@@H]1NC(=N)N

IC50 (Sialidase-1 [11]): > 500 µM
IC50 (Sialidase-3 [12]): > 500 µM
Compound: CC(=O)N[C@H]1[C@H]([C@H](O)[C@H](O)Cn2cc(-c3ccc(C(=O)O)cc3)nn2)OC(C(=O)O)=C[C@@H]1NC(=O)NCCC(=O)O

solubility kinetic at 24 h, 10000 µM [3]: 2.4 µg/mL (≈ 4.47 µM)
solubility kinetic at 24 h, 10000 µM [4]: 1.7 µg/mL (≈ 3.17 µM)
solubility kinetic at 24 h, 10000 µM [7]: 2.8 µg/mL (≈ 5.22 µM)
Compound: CCCOC(=O)C1=C[C@H](O)[C@@H](NC(C)=O)[C@H]([C@H](O)[C@H](O)Cn2cc(-c3ccc(-c4ccccc4)cc3)nn2)O1

The next lines start with the compound.

Compound: CC(=O)N[C@H]1[C@H]([C@H](O)[C@H](O)CO)OC(C(=O)O)=C[C@@H]1O [NEU5AC2EN]
logD at 2 h, 10 µM [1]: < -1.5
Ki (Sialidase-1 [2]): Not Active

Compound: CC(=O)N[C@H]1[C@H]([C@H](O)[C@H](O)Cn2cc(-c3ccc(C(=O)O)cc3)nn2)OC(C(=O)O)=C[C@@H]1N=[N+]=[N-]
IC50 (Sialidase-1 [11]): > 500 µM

Compound: CCCCC(=O)NC[C@@H](O)[C@@H](O)[C@@H]1OC(C(=O)O)=C[C@H](O)[C@H]1NC(C)=O
IC50 (Sialidase-4): 220 µM
logD at 2 h, 10 µM [1]: -1

Compound: CC(=O)N[C@H]1[C@H]([C@H](O)[C@H](O)CO)OC(C(=O)O)=C[C@@H]1NC(=N)N [ZANAMIVIR]
IC50 (Sialidase-1 [11]): > 500 µM
Ki (Sialidase-1 [2]): Not Active
